Reference: the M2OR odorant receptor database

Biological target: T1, OR2J2 (Homo sapiens) (UniProt O76002)
T1 sequence (whole entry): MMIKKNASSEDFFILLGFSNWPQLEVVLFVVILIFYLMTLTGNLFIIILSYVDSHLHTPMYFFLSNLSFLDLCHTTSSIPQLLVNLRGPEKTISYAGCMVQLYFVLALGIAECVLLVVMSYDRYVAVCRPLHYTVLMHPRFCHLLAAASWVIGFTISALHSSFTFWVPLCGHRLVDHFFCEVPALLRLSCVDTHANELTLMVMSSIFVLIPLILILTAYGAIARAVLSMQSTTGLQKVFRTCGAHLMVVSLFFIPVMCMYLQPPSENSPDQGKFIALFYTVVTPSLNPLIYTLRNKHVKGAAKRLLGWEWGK
Conditions: stereoisomer not certain
Procedure, shortened: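 Each receptor–molecule pair is labelled responsive or non-responsive (inactive) according to whether the original authors judged the measured signal statistically different from baseline. The data were taken from the main text and supplementary material of published papers and checked for typos and inconsistencies. Assay methods differed by source, with transient luciferase assays in mammalian cell lines being common.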
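Also: active if original authors judged signal statistically different from baseline.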

| Compound | odorant receptor agonist call |
| --- | --- |
| O=C1Cc2ccccc2O1 | inactive |
| CCCCCCCO | active |
| CCCCCCCCO | active |
| CCCCOC=O | inactive |
| O=C(c1ccccc1)c1ccccc1 | inactive |
| CCCCCCCCCCO | active |
| CC(C)=CCCC(C)=CCO | inactive |
| CCCCCCCC(=O)[O-].[H+] | inactive |
| CCCCCC1=C(C)CCC1=O | inactive |
| CC(=O)OCc1ccccc1 | inactive |
| C=C(C)C1CCC(C)C(=O)C1 (stereo not given) | inactive |
| CCCCCCCCCC(=O)[O-].[H+] | inactive |
| CCCC(=O)C(C)=O | inactive |
| CCCCCCOC(C)=O | inactive |
| C=CCOC(=O)CCCCCC | inactive |
| CCC(=O)C(=O)CC | inactive |
| CCC(C(=O)O)c1ccccc1 (stereo not given) | inactive |
| CCCCC(=O)CC | inactive |
| CCCCCC=O | inactive |
| CCCCCCC(=O)[O-].[H+] | inactive |
| CCCCCCCCS | inactive |
| CC(=O)Oc1ccccc1 | inactive |
| CCCCCOC(=O)CCCCC | inactive |
| c1ccccc1 | inactive |
| CCCCCCCCCO | active |
| CCCCCC(=O)CC | inactive |
| CCCCCCCC(C)=O | inactive |
| CCOC(=O)C(C)C | inactive |
| CCCCCO | inactive |
| CCCCOC(=O)C(C)OC(=O)CCC (stereo not given) | inactive |
